ChEMBL document CHEMBL3763011, “Carbohydrate-based inducers of cellular stress for targeting cancer cells” (Bioorg Med Chem Lett, 2016)
Active and inactive are the calls of the source. The calls are words filed in the database; no cut-off is given here.

Key:
NCI-H1299 [1] = assay: Induction of ROS generation in human NCI-H1299 cells at 100 uM after 5 hrs by DCF-DA staining-based assay; assay type: functional
Procedure, shortened: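 Single-point screen at 100 µM in duplicate, 5 h incubation in H1299 cells. ROS detected by DCF-DA fluorescence, reported as fold over non-treated control (Fi/Fo).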

NCI-H1299 [2] = assay: Cytotoxicity against human NCI-H1299 cells assessed as reduction in cell viability at 100 uM after 48 hrs by MTT assay; assay type: functional, cell-based
Procedure, shortened: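 H1299 cells treated at 100 µM for 48 h in duplicate. MTT viability expressed as treated versus non-treated control (Vi/Vo).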

NCI-H1299 [3] = assay: Induction of ROS generation in human NCI-H1299 cells after 5 hrs by DCF-DA staining-based assay; assay type: functional, cell-based
Procedure, shortened: (§1)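 H1299 cells incubated 5 h with increasing compound concentrations (0–100 µM). ROS read with the cell-permeable probe DCF-DA. Fluorescence of treated cells (Fi) ratioed to non-treated control (Fo).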

NCI-H1299 [4] = assay: Cytotoxicity against human NCI-H1299 cells assessed as reduction in cell viability after 48 hrs by MTT assay; assay type: functional, cell-based; details: for IC50: NCI-H1299, 48 h
Procedure, shortened: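 H1299 non-small cell lung carcinoma cells incubated with compound for 48 h. Viability by MTT relative to non-treated control (Vi/Vo). IC50 taken from dose–response.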

[5] = biological target: Endoplasmic reticulum chaperone BiP (Homo sapiens) (UniProt P11021); assay: Induction of glucose-regulated protein 78 in HEK293 cells at 200 uM after 6 hrs by Western blotting method; assay type: cell-based
Procedure, shortened: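 GRP78 (BiP) induction, an ER stress marker, assessed by Western blot of HEK293 lysates after treatment at 200 µM.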

NCI-H1299 [6] = assay: Induction of ROS generation in human NCI-H1299 cells at <= 100 uM after 5 hrs by DCF-DA staining-based assay; assay type: functional
[7] = biological target: T1, AMP-activated protein kinase, AMPK (Homo sapiens) (UniProt P54646+O43741+P54619+Q9UGJ0+Q9Y478+Q13131+Q9UGI9); assay: Activation of AMPK in HEK293 cells assessed as AMPK phosphorylation after 16 hrs by Western blotting method; assay type: cell-based
Procedure, shortened: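 HEK293 cells treated with increasing concentrations of compound for 16 h; cell lysates analysed by Western blot with antibodies to phosphorylated AMPK (also p53).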

NCI-H1299 [8] = assay: Cytotoxicity against human NCI-H1299 cells assessed as viability at 500 uM after 48 hrs by MTT assay; assay type: functional; details: NCI-H1299, 48 h, read-out: Activity
Procedure, shortened: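 H1299 non-small cell lung carcinoma cells incubated with compound for 48 h; viability read by MTT assay and expressed as treated (Vi) relative to non-treated control (Vo).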

NCI-H1299 [9] = assay: Induction of ROS generation in human NCI-H1299 cells at […] after 5 hrs by DCF-DA staining-based assay
[10] = biological target: T1, AMP-activated protein kinase, AMPK (Homo sapiens); assay: Activation of AMPK in HEK293 cells assessed as p53 stabilization at 0.03 to 0.1 mM after 16 hrs by Western blotting method; assay type: cell-based
NCI-H1299 [11] = assay: Induction of ROS generation in human NCI-H1299 cells at <= 50 uM after 5 hrs by DCF-DA staining-based assay; assay type: functional; procedure, shortened: as §1

Endoplasmic reticulum chaperone BiP (Homo sapiens), sequence (P11021 whole entry): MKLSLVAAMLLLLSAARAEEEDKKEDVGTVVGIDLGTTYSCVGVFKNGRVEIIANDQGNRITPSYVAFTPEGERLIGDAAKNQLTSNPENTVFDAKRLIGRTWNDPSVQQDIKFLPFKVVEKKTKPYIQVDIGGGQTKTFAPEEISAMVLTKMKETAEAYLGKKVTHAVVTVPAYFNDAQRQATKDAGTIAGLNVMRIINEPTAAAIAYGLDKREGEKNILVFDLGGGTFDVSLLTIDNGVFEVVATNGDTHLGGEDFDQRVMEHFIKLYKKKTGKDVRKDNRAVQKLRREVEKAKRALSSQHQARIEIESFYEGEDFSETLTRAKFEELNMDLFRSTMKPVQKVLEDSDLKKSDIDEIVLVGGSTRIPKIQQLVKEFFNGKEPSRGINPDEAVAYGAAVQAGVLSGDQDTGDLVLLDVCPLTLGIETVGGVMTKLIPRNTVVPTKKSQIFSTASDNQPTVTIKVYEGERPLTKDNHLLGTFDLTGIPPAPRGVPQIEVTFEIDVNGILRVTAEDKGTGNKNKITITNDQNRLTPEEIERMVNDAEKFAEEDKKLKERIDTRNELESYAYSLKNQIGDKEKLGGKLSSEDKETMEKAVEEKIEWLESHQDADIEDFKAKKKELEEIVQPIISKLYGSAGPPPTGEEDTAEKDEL

O[C@@H]1[C@@H](O)[C@H](Nc2cccc3ccccc23)OC[C@H]1O
fold change (FC) (NCI-H1299 [1]): >=2 | Activity (NCI-H1299 [2]): Active | Activity (NCI-H1299 [3]): Dose-dependent effect | IC50 (NCI-H1299 [4]): 75 µM | Activity [5]: Active | fold change (FC) (NCI-H1299 [6]): 2

O[C@H]1[C@H](O)[C@@H](Nc2cccc3ccccc23)OC[C@H]1O
fold change (FC) (NCI-H1299 [1]): >=2 | Activity (NCI-H1299 [2]): Active | Activity (NCI-H1299 [3]): Dose-dependent effect | IC50 (NCI-H1299 [4]): 75 µM | fold change (FC) (NCI-H1299 [6]): 2

O[C@H]1[C@H](O)[C@H](Nc2ccccc2)OC[C@H]1O
Activity (NCI-H1299 [1]): inactive | Activity (NCI-H1299 [2]): Active

CC(=O)OC1OC[C@@H](OC(C)=O)[C@H](OC(C)=O)[C@H]1OC(C)=O (stereo partly specified)
Activity (NCI-H1299 [4]): inactive

OC[C@H]1OC(O)C[C@@H](O)[C@@H]1O (stereo partly specified)
Activity [7]: Dose-dependent effect | viability at 500 µM (NCI-H1299 [8]): 80% | fold change (FC) (NCI-H1299 [9]): 1.5

OO [HYDROGEN PEROXIDE]
IC50 (NCI-H1299 [4]): 60 µM

O=c1oc2ccccc2cc1N[C@@H]1OC[C@H](O)[C@H](O)[C@H]1O
fold change (FC) (NCI-H1299 [1]): >=2

CC(=O)N[C@H]1C(Nc2ccc3nccnc3c2)O[C@H](CO)[C@@H](O)[C@@H]1O (stereo partly specified)
fold change (FC) (NCI-H1299 [1]): >=2

OC[C@H]1OC(Nc2cccc3ccccc23)[C@H](O)[C@@H](O)[C@H]1O (stereo partly specified)
fold change (FC) (NCI-H1299 [1]): >=2

O[C@@H]1[C@@H](O)[C@@H](O)CO[C@H]1Nc1ccccc1
Activity (NCI-H1299 [2]): Active

C[C@@H]1OC(Nc2cccc3ccccc23)[C@H](O)[C@H](O)[C@H]1O (stereo partly specified)
fold change (FC) (NCI-H1299 [1]): >=2

O=C[C@H](O)[C@@H](O)[C@H](O)CO
Activity (NCI-H1299 [4]): inactive

CC(=O)O[C@@H]1[C@@H](OC(C)=O)[C@H](OC(C)=O)CO[C@H]1Nc1cccc2ccccc12
Activity [10]: Active | Activity [7]: Dose-dependent effect | IC50 (NCI-H1299 [4]): 30 µM | fold change (FC) (NCI-H1299 [11]): 1.5 | Activity [5]: Active

O[C@H]1[C@H](O)[C@@H](Nc2ccccc2)OC[C@H]1O
Activity (NCI-H1299 [1]): inactive | Activity (NCI-H1299 [2]): Active
